Screening results (PubChem BioAssay)
In the library only some 3.7% were active in any assay of this set; here they are far more common.
KCNQ1 pot = human KCNQ1 channel potentiation or activation; P51787; CHO-K1 KCNQ1, thallium flux FluxOR fluorescence; hits give high values; B-score at 10 µM; 310,000 tested, 0.35% active; AID 2648;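 active means fluorescence ratio B-score, a plate-corrected score, at least three library SD, with initial intensity B-score within 5 SD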
Target sequence (P51787 whole entry, looked up): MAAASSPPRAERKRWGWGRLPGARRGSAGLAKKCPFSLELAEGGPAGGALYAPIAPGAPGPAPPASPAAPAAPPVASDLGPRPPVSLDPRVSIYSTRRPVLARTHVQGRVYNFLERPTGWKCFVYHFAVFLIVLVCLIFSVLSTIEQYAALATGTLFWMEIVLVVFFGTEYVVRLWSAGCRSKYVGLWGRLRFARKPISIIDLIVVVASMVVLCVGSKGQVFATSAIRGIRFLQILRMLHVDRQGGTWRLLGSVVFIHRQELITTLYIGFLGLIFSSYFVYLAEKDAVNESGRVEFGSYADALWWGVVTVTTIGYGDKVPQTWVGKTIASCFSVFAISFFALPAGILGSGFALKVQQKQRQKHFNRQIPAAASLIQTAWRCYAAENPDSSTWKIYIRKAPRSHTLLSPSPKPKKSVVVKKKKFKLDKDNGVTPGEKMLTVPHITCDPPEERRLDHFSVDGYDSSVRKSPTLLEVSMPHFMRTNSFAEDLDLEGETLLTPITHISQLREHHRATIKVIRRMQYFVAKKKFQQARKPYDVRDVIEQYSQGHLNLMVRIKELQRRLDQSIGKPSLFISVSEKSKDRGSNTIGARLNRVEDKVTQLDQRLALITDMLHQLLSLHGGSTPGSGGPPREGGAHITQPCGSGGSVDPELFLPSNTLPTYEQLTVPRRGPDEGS
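Assay system: CHO-K1 cells stably expressing KCNQ1. Medium: assay buffer for compound exposure, DMSO matched across wells. Timing: 37 °C overnight plating, 90-min dark dye load, 20-min compound pretreatment. Signal: kinetic FluxOR fluorescence, 10 s baseline plus 110 s post-stimulus.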
hERG rescue = hERG (human) protection from proarrhythmic block; CHO-hERG, FluxOR thallium flux, dofetilide IC70 present; activation (rescue from dofetilide block), less the hit threshold, % at 10 µM; 310,000 tested, 0.51% active; AID 1511;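 active means activation above the mean of controls blocked by dofetilide plus 5 SD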;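 further: thallium influx through hERG after potassium depolarization seen as dye fluorescence rise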
KCNQ1 inh = inhibitors of human KCNQ1 potassium channel; B-score at 10 µM; P51787; 310,000 tested, 1.3% active; CHO-K1 KCNQ1, FluxOR thallium flux fluorescence; hits give high values;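 active means compounds whose thallium flux B-score, printed positive for inhibition, exceeds three library SD while starting fluorescence stays within three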;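 further: channel opened by potassium depolarization with thallium stimulus after 20 min compound exposure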
KCNK9 inh = inhibitors of human KCNK9 two-pore domain potassium channel | 310,000 tested, 1.2% active | B-score at 10 µM | Q9NPC2 | HEK293 KCNK9, FluxOR thallium flux fluorescence; hits give low values;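 active means ratio B-score over 3 SD below the library mean, with starting fluorescence within 5 SD of its mean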;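 further: negative B-score means less thallium flux so channel inhibition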
Kir21 inh = blocks the mouse Kir2.1 inward-rectifier potassium channel; HEK293-Kir2.1, FluxOR thallium flux fluorescence; hits give low values; 310,000 tested, 0.85% active; B-score at 10 µM; AID 1672;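 active means fluorescence ratio B-score at or below minus 3 SD of library scores, with starting-brightness B-score within 2 SD, cut at about -4.2 in these data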;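 further: channel flux triggered by added potassium and thallium sulfate stimulus; B-score of peak minus minimum fluorescence over baseline after thallium stimulus; more negative B-score means stronger Kir2.1 block with less thallium influx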
KCNK3 inh = human KCNK3 channel inhibition, primary screen | O14649 | CHO-KCNK3 thallium flux, FluxOR fluorescence; hits give low values | B-score at 10 µM | 340,000 tested, 0.84% active;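 active means B-score under library mean minus 4 SD, starting fluorescence ratio at most library mean plus 5 SD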;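 further: more negative B-score means stronger inhibition of thallium flux through KCNK3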
KCNK9 block conf = confirmation of human KCNK9 potassium channel inhibitors; 4,900 tested, 43% active; AID 492992; inhibition, % at 10 µM; HEK293 KCNK9 cells, FluxOR thallium flux fluorescence; shares compounds with KCNK9 inh;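 active means thallium signal inhibited by more than 5 SD of the compound-free buffer control wells, on both duplicate plates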;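 further: 0% = assay buffer control wells without compound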
Kir2-1 spec = selectivity of KCNK9 modulators against mouse Kir2.1 | shares compounds with KCNK9 inh | Kir2.1 cells, FluxOR thallium flux fluorescence | inhibition, % at 10 µM | 4,900 tested, 4% active;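 active means thallium signal drop more than 5 SD beyond the mean of the no-compound control wells, seen in both duplicate plates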;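 further: signal is fluorescence rise after thallium addition divided by baseline fluorescence; plate controls were assay buffer only for no effect and full block by chlorpromazine control for full effect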
KCNK9 uninduced = second counter-screen for KCNK9 modulators: effect in non-induced cells; shares compounds with KCNK9 inh; non-induced KCNK9-HEK293, FluxOR thallium flux; inhibition, % at 10 µM; 4,900 tested, 40% active;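 active means thallium signal drop beyond 5 SD of the untreated control mean, on both duplicate plates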;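 further: plate controls were buffer only IC0 wells for no effect and SID17386958 at its maximal inhibitory level for full effect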
KCNK3 inh conf = confirmation of human KCNK3 two-pore domain potassium channel inhibitors. shares compounds with KCNK3 inh. CHO-KCNK3 thallium flux, FluxOR fluorescence; 0% buffer, 100% carvedilol maximal block. 2,400 tested, 99% active. ratio percent of control, % at 10 µM;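 active means ratio percent of control, averaged over triplicates, above buffer control mean plus 5 SD, cut at about 64% in these data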;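 further: ratio is the fluorescence rise from min to max over baseline after thallium stimulus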
KCNK3 noninduced = KCNK3 inhibitor counter-screen hit in non-induced cells | AID 651747 | 2,400 tested, 40% active | thallium flux ratio (lower = more inhibition) at 10 µM | shares compounds with KCNK3 inh | non-induced KCNK3 parental cells, FluxOR thallium flux; hits give low values;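 active means thallium flux ratio, averaged over three wells, more than 5 SD below the buffer control mean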;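 further: host cells are CHO cells without KCNK3 induction; ratio is peak minus trough fluorescence over baseline then normalized to buffer controls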
Starred values were filed as active, the others as inactive.

Results for CCOc1ccc(C2c3c(oc4ccccc4c3=O)C(=O)N2c2ccc(C)cn2)cc1OC (stereo not given) ?
KCNQ1 pot: inactive; hERG rescue: -5; KCNQ1 inh: inactive; KCNK9 inh: inactive; Kir21 inh: 0.1; KCNK3 inh: -11*; KCNK3 inh conf: 99*; KCNK3 noninduced: inactive

How did CC1=C(C(=O)OCc2ccccc2)C(c2ccccc2Cl)NC(=O)N1C (stereo not given) do in these assays?
KCNQ1 pot: inactive; hERG rescue: -8; KCNQ1 inh: inactive; KCNK9 inh: inactive; Kir21 inh: -3.4; KCNK3 inh: inactive

How did CCOC(=O)c1cc(C)sc1NC(=O)CSc1nnnn1C do in these assays?
KCNQ1 pot: inactive; hERG rescue: -6; KCNQ1 inh: inactive; KCNK9 inh: inactive; Kir21 inh: 1.7; KCNK3 inh: inactive

How did O=C1CCCC2=C1C(c1ccc(Cl)cc1)C1C(=O)c3ccccc3C1=N2 (stereo not given) do in these assays?
KCNQ1 pot: inactive; hERG rescue: -17; KCNQ1 inh: inactive; KCNK9 inh: inactive; Kir21 inh: 0.26; KCNK3 inh: inactive

How did COc1ccc(C(=O)C2CCCN(C(=O)c3cccc(Cn4cccn4)c3)C2)cc1F (stereo not given) do in these assays?
KCNQ1 pot: inactive; hERG rescue: -15; KCNQ1 inh: inactive; KCNK9 inh: inactive; Kir21 inh: -1.2; KCNK3 inh: inactive; KCNK9 block conf: inactive; Kir2-1 spec: inactive; KCNK9 uninduced: inactive

What do the screens show for `C/C(=C\c1ccccc1)CN1CCN(c2ccccc2)CC1`?
KCNQ1 pot: inactive; hERG rescue: -13; KCNQ1 inh: inactive; KCNK9 inh: inactive; Kir21 inh: 0.17; KCNK3 inh: inactive; KCNK9 block conf: inactive; Kir2-1 spec: inactive; KCNK9 uninduced: inactive

Results for CN(C)/C=C1/N=C(c2ccccc2)OC1=O ?
KCNQ1 pot: inactive; hERG rescue: -3; KCNQ1 inh: inactive; KCNK9 inh: inactive; Kir21 inh: 0.1; KCNK3 inh: inactive

How did Brc1ccccc1-c1nnc2sc(Cc3ccccc3)nn12 do in these assays?
KCNQ1 pot: inactive; hERG rescue: -5; KCNQ1 inh: inactive; KCNK9 inh: -15*; Kir21 inh: 1.4; KCNK3 inh: inactive; KCNK9 block conf: 36%*; Kir2-1 spec: inactive; KCNK9 uninduced: 26%*

Results for CCOC(=O)c1ccc2c(c1)nc(COc1ccc3ccccc3c1)n2CC ?
KCNQ1 pot: inactive; hERG rescue: -12; KCNQ1 inh: inactive; KCNK9 inh: -13*; Kir21 inh: -0.66; KCNK3 inh: -10*; KCNK9 block conf: 59%*; Kir2-1 spec: inactive; KCNK9 uninduced: 44%*; KCNK3 inh conf: 125*; KCNK3 noninduced: 0.13*

Results for Cc1ccc(/C(C#N)=C\c2ccc(N3CCOCC3)o2)cc1 ?
KCNQ1 pot: inactive; hERG rescue: -16; KCNQ1 inh: 9*; KCNK9 inh: -12*; Kir21 inh: -0.68; KCNK3 inh: -15*; KCNK9 block conf: 57%*; Kir2-1 spec: inactive; KCNK9 uninduced: 84%*; KCNK3 inh conf: 168*; KCNK3 noninduced: 0.044*

How did O=C(CCCSc1nnnn1-c1cccc2ccccc12)c1ccc(F)cc1 do in these assays?
KCNQ1 pot: inactive; hERG rescue: -15; KCNQ1 inh: inactive; KCNK9 inh: -8.2*; Kir21 inh: 0.16; KCNK3 inh: -9.6*; KCNK9 block conf: inactive; Kir2-1 spec: 34%*; KCNK9 uninduced: inactive; KCNK3 inh conf: 102*; KCNK3 noninduced: inactive

What do the screens show for `CCOC(=O)c1oc2ccc3c(c2c1C)C(=O)CC1(CCN(C(=O)OCC)CC1)O3`?
KCNQ1 pot: inactive; hERG rescue: -3; KCNQ1 inh: inactive; KCNK9 inh: inactive; Kir21 inh: -2.4; KCNK3 inh: inactive

How did O=C(CNc1ccccc1F)Nc1cccc2ccccc12 do in these assays?
KCNQ1 pot: inactive; hERG rescue: -3; KCNQ1 inh: inactive; KCNK9 inh: -12*; Kir21 inh: 1.6; KCNK3 inh: -14*; KCNK9 block conf: 49%*; Kir2-1 spec: inactive; KCNK9 uninduced: inactive; KCNK3 inh conf: 112*; KCNK3 noninduced: 0.16*

How did Cn1cc([N+](=O)[O-])c(C(=O)N/N=C\c2c[nH]c3ccccc23)n1 do in these assays?
KCNQ1 pot: inactive; hERG rescue: -3; KCNQ1 inh: inactive; KCNK9 inh: inactive; Kir21 inh: -0.26; KCNK3 inh: inactive

Results for CCc1ccc(C2CC(=O)N3CN(c4ccccc4)CSC3=C2C#N)cc1 (stereo not given) ?
KCNQ1 pot: inactive; hERG rescue: -2; KCNQ1 inh: inactive; KCNK9 inh: inactive; Kir21 inh: -0.36; KCNK3 inh: inactive

How did Cc1onc(-c2ccc(Cl)cc2)c1-c1ccnc(SCC(=O)Nc2ccc(C(C)C)cc2)n1 do in these assays?
KCNQ1 pot: inactive; hERG rescue: -5; KCNQ1 inh: inactive; KCNK9 inh: -9.6*; Kir21 inh: -2.1; KCNK3 inh: -11*; KCNK9 block conf: 40%*; Kir2-1 spec: inactive; KCNK9 uninduced: 29%*; KCNK3 inh conf: 115*; KCNK3 noninduced: inactive

What do the screens show for `CC(C)S(=O)(=O)c1csc(NC(=O)Nc2cc(Cl)ccc2Cl)c1Cl`?
KCNQ1 pot: inactive; hERG rescue: -8; KCNQ1 inh: inactive; KCNK9 inh: -8.2*; Kir21 inh: -0.15; KCNK3 inh: -11*; KCNK9 block conf: 54%*; Kir2-1 spec: inactive; KCNK9 uninduced: 38%*; KCNK3 inh conf: 139*; KCNK3 noninduced: 0.14*

What do the screens show for `CC(OC(=O)c1ccccc1C(=O)N(C)c1ccccc1)C(=O)Nc1ccccc1[N+](=O)[O-]` (stereo not given)?
KCNQ1 pot: inactive; hERG rescue: -21; KCNQ1 inh: inactive; KCNK9 inh: inactive; Kir21 inh: -1.1; KCNK3 inh: inactive

Results for CN(CCc1cnn(C)c1)Cc1nc(CC2CC2)no1 ?
KCNQ1 pot: inactive; hERG rescue: -10; KCNQ1 inh: inactive; KCNK9 inh: inactive; Kir21 inh: 1.8; KCNK3 inh: inactive
